Read-outs that look alike come from different tables or passages of the source.
Key:
[1] = liver microsomal stability; type: in vitro ADME; details: Sprague-Dawley, rat, liver microsomes
Outline: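 Sprague-Dawley rat liver microsomes in PBS with compound (0.5 µL of 2 mM DMSO stock) were preincubated 5 min at 37 °C. NADPH (10 mM stock) was added, then 60 min at 37 °C. Quenched with ice-cold CH3CN, centrifuged, quantified by LC-MS/MS as % peak area 60 vs 0 min. At least triplicate; verapamil positive control.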

human mGlu2 = human mGlu2 (Homo sapiens, UniProt Q14416); experiment: thallium flux GIRK functional assay, human mGlu2; type: cell-based
human mGlu3 = human mGlu3 (Homo sapiens, UniProt Q14832); experiment: thallium flux GIRK functional assay, human mGlu3; type: cell-based; details: for selectivity for mGlu2 over mGlu3: thallium flux GIRK assays
Outline: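 HEK cells stably co-expressing GIRK and human mGlu3 (puromycin-selected polyclonal line) were plated overnight and loaded with FluoZin2-AM (330 nM final) for 1 h at RT. Compound (0.3% DMSO final) was preincubated ~1 h at RT, then thallium buffer with a full glutamate concentration-response was added. The 5–15 s fluorescence slope, normalised to vehicle and maximal agonist, was fitted to a four-parameter logistic equation.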

LogP, shake flask method = type: physicochemical; details: n-octanol/water
Outline: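 Test compound (50 µL of 20 µM DMSO stock) was mixed with mutually pre-saturated n-octanol and water (475 µL each), vortexed 1 min and shaken overnight at 37 °C. Each phase was quantified by LC-MS/MS, and LogP was taken as log of the octanol/water amount ratio. Run in triplicate.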

[2] = pH stability in buffer solutions; type: physicochemical; details: 60 min
Outline: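 A DMSO stock (0.25 µmol/mL) was diluted 50 µL into 950 µL of 20 mM buffer: phosphate pH 7.4, boric acid-KCl-NaOH pH 9.4, or sodium acetate-KCl-HCl pH 5.0. Samples were held 1 h at 37 °C, and unchanged compound was measured by reversed-phase HPLC (CH3CN/H2O + 0.1% TFA).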

major CNS targets = experiment: GPCRome assays; type: cell-based; details: NIH PDSP
[3] = PET imaging in normal rat brain; type: in vivo, Sprague-Dawley rats; details: unlabeled QCA 1 mg/kg, self-blocking
other mGlu receptors = experiment: activity towards other mGlu receptors; details: test concentration of 30 µM
[4] = cited from earlier work
[5] = mice
mGlu2 [6] = target: mGlu2 (Rattus norvegicus, UniProt P31421); experiment: in vitro autoradiography on rat brain sections; type: binding
[7] = rat
mGlu2 [8] = details: cited from earlier work

human mGlu3, sequence (Q14832 23-879): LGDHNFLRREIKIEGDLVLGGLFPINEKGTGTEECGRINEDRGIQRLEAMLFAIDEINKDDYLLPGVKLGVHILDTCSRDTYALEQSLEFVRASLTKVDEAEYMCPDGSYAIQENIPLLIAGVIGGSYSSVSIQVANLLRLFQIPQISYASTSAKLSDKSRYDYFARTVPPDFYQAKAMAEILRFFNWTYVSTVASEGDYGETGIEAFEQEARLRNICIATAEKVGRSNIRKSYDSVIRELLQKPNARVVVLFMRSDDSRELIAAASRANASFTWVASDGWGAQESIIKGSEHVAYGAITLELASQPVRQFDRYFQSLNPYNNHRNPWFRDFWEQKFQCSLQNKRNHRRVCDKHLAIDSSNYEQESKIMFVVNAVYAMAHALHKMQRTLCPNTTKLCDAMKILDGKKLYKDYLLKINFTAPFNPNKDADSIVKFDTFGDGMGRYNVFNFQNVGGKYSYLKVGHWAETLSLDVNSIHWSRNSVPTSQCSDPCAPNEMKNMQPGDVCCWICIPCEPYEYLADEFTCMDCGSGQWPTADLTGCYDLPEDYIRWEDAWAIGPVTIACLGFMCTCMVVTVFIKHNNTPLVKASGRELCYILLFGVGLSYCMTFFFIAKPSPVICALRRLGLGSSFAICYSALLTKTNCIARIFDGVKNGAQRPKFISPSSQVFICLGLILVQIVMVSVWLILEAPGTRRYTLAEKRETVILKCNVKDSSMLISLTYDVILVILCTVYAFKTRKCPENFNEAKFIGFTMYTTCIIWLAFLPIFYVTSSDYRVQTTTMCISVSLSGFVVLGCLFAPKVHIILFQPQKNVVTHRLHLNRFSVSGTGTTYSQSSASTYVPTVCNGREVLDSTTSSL
human mGlu2, sequence (Q14416 19-872): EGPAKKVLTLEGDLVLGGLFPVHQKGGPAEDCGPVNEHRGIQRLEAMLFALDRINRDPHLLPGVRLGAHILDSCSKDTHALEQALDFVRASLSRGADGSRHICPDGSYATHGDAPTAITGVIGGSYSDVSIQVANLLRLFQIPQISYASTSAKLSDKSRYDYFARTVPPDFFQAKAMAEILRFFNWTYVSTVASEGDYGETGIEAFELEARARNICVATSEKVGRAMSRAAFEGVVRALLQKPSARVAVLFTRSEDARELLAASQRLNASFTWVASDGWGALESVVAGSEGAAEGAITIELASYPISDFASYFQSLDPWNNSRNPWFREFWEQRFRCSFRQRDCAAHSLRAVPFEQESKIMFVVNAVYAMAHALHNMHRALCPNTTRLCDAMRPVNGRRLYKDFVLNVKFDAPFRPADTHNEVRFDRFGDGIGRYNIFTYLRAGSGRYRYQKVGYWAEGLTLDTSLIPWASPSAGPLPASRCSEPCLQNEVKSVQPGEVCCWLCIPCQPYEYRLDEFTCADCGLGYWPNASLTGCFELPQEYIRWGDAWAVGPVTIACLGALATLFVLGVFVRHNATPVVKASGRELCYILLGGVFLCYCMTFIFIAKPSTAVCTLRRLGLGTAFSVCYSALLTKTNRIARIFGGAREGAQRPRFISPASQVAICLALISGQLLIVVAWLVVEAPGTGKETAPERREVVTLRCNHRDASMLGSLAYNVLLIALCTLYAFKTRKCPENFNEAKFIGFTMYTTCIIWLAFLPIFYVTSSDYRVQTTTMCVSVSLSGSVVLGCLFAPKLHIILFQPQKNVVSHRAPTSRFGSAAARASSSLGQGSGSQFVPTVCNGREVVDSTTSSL
mGlu2 (Rattus norvegicus, UniProt P31421), sequence (P31421 19-872): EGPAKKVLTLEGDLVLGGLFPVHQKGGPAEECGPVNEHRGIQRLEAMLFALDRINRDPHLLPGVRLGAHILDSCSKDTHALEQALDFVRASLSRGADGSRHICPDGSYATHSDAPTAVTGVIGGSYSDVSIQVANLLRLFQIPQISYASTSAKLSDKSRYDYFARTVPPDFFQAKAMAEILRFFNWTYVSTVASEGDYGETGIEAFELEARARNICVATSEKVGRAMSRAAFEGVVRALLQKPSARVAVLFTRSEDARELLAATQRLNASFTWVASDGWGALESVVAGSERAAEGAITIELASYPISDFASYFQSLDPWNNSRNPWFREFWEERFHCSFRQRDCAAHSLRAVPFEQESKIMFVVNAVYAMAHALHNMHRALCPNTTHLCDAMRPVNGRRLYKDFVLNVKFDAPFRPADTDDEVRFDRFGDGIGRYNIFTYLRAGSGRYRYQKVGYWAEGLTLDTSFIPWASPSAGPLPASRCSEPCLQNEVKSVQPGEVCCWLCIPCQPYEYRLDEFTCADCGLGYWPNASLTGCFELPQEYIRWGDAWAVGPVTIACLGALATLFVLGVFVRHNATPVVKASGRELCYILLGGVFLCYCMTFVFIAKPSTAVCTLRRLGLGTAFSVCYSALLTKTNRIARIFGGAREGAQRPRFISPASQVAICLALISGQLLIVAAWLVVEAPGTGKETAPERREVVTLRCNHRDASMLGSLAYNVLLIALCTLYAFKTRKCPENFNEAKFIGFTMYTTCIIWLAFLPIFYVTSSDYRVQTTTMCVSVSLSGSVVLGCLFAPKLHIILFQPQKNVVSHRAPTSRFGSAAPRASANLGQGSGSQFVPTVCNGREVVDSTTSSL

SMILES	remaining at 1 h, 2 µM [1]	IC50 (human mGlu2)	logP (LogP, shake flask method)	pH stability, percent remaining of the parent molecule ([2]; pH 5.0, 37 °C)	pH stability, percent remaining of the parent molecule ([2]; pH 7.4, 37 °C)	pH stability, percent remaining of the parent molecule ([2]; pH 9.4, 37 °C)	selectivity for mGlu2 over mGlu3 (human mGlu3)	other results
NC(=O)c1cc(-c2ccc(OCCF)cc2F)c2ccc(CN3C(=O)CCC3=O)cc2n1 [FEQCA, 7-((2,5-dioxopyrrolidin-1-yl)methyl)-4-(2-fluoro-4-(2-fluoroethoxy)phenyl)quinoline-2-carboxamide]	70.1%	130 ± 10 nM	1.75	98.5%	53.6%	59.0%	excellent selectivity for mGlu2 over mGlu3	–
[11CH3]Oc1ccc(C2CCN(c3ccn(CC4CC4)c(=O)c3C#N)CC2)cc1 [[^11C]CMDC, 1-(cyclopropylmethyl)-4-(4-[^11C]methoxyphenyl)-piperidin-1-yl-2-oxo-1,2-dihydropyridine-3-carbonitrile]	–	–	–	–	–	–	–	peak brain uptake [4]: ca. 0.6 SUV
[11CH3]Oc1ccc(-c2cc(C(N)=O)nc3cc(CN4C(=O)CCC4=O)ccc23)c(F)c1 [[^11C]QCA, 7-((2,5-dioxopyrrolidin-1-yl)methyl)-4-(2-fluoro-4-[^11C]methoxyphenyl) quinoline-2-carboxamide]	–	–	–	–	–	–	–	peak brain uptake in whole brain (PgP/Bcrp; PgP/Bcrp knockout mice): ca. 0.8 SUV; increase of whole brain uptake in PgP/Bcrp knockout vs wild-type mice (PgP/Bcrp; calculated based on area under curve): 130%; peak brain uptake in whole brain (PgP/Bcrp; wild-type mice): ca. 0.3 SUV; uptake in heart, lungs, liver, pancreas, kidneys and small intestine ([5]; 1 min post injection): > 3 % ID/g; brain uptake, peak value ([5]; at 1 min post injection): 0.42 % ID/g; in vitro specific binding to mGlu2 (mGlu2 [6]): moderate-to-high level of in vitro specific binding; unchanged [11C]QCA in brain homogenates ([7]; 5 min post injection): 78%; unchanged [11C]QCA in plasma ([7]; 5 min post injection): 93%; unchanged [11C]QCA in brain homogenates ([7]; 20 min post injection): 41%; unchanged [11C]QCA in plasma ([7]; 20 min post injection): 88%; unchanged [11C]QCA in brain homogenates ([7]; 60 min post injection): 34%; unchanged [11C]QCA in plasma ([7]; 60 min post injection): 79%
[11CH3]Oc1c(F)ccc(F)c1C1CCN(c2ccn3c(CC4CC4)nnc3c2Cl)CC1 [compound 2]	–	–	–	–	–	–	–	mGlu2 selectivity over the other mGlu receptors (mGlu2 [8]): greater than 350 fold

Second part, led by results:

remaining at 1 h, 2 µM [1]	IC50 (human mGlu2)	logP (LogP, shake flask method)	pH stability, percent remaining of the parent molecule ([2]; pH 5.0, 37 °C)	pH stability, percent remaining of the parent molecule ([2]; pH 7.4, 37 °C)	pH stability, percent remaining of the parent molecule ([2]; pH 9.4, 37 °C)	SMILES	selectivity for mGlu2 over mGlu3 (human mGlu3)	other results
64.6%	1080 ± 1300 nM	1.99	91.5%	72.5%	76.3%	NC(=O)c1cc(-c2ccc(OCCCF)cc2F)c2ccc(CN3C(=O)CCC3=O)cc2n1 [FPQCA, 7-((2,5-dioxopyrrolidin-1-yl)methyl)-4-(2-fluoro-4-(3-fluoropropoxy)phenyl)quinoline-2-carboxamide]	excellent selectivity for mGlu2 over mGlu3	–
64.4%	–	1.27	97.9%	50.9%	46.7%	COc1ccc(-c2cc(C(N)=O)nc3cc(CN4C(=O)CCC4=O)ccc23)c(F)c1 [QCA, 7-((2,5-dioxopyrrolidin-1-yl)methyl)-4-(2-fluoro-4-methoxyphenyl)quinoline-2-carboxamide]	–	effect on glutamate potency or glutamate maximal response (Schild analysis) (human mGlu3; mGlu3, 41 nM-30 µM QCA): no effect; interaction with major CNS targets (major CNS targets): no significant interaction; effect of pretreatment on [11C]QCA brain uptake [3]: failed to show significant reduction of brain uptake; activity towards other mGlu receptors (other mGlu receptors): inactive

Reference: paper PMC5607115 (ACS chemical neuroscience, 2017)
